Source: ChEMBL document CHEMBL1142204, “Cathepsin A is the major hydrolase catalyzing the intracellular hydrolysis of the antiretroviral nucleotide phosphonoamidate prodrugs GS-7340 and GS-9131” (Antimicrob Agents Chemother, 2007)

Key:
Homo sapiens [1] = species: Homo sapiens; assay: Activity of human PBMCs prodrug hydrolase from leukopheresis patient in BS-HIC pool
Homo sapiens [2] = species: Homo sapiens; assay: Activity of crude extract human PBMCs prodrug hydrolase from leukopheresis patient
Homo sapiens [3] = species: Homo sapiens; assay: Activity of human PBMCs prodrug hydrolase from leukopheresis patient in Q15 pool
[4] = biological target: T1, Lysosomal protective protein (Homo sapiens) (UniProt P10619); assay: Activity of purified human PBMCs Cat A from leukopheresis patient in Con A pool
T1 sequence (whole entry): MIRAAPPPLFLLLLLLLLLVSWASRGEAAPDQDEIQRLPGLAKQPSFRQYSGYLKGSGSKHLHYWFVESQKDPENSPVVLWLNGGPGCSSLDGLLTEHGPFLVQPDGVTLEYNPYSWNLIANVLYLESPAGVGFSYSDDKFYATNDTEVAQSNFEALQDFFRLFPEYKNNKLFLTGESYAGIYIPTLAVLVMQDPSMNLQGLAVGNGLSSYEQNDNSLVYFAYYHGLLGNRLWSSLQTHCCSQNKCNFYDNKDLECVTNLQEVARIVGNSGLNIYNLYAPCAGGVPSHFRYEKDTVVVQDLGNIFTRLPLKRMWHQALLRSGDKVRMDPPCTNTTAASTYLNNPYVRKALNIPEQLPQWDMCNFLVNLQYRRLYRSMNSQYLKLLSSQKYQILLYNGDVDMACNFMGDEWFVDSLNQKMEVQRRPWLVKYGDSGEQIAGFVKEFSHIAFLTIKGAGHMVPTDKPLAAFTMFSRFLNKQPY
Summary of the method: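 Hydrolase purified from fresh human leukopheresis PBMCs (NP-40 extract; Source Q15, butyl Sepharose HIC, then ConA chromatography). Protein by Bradford; specific activity (pmol/min/μg) corrected for estimated 29-kDa catalytic subunit fraction.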

Compound: CC(C)OC(=O)[C@H](C)N[P@](=O)(CO[C@H](C)Cn1cnc2c(N)ncnc21)Oc1ccccc1
- Activity (Homo sapiens [1]): 730 pmol/min/µg
- Activity (Homo sapiens [2]): 16 pmol/min/µg
- Activity (Homo sapiens [3]): 112 pmol/min/µg
- Activity [4]: 35000 pmol/min/µg
